T cruzi growth-1 = blocks T. cruzi growth in NIH3T3 culture; T. cruzi beta-gal in NIH3T3, GalScreen luminescence, 90 h; inhibition, % at 8.34 µM; actives 5.9% (n = 77,000); AID 624255;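 active = mean inhibition above about 93%, with at least 55% of replicates each passing it, limit read from the data, passing the limit was not always enough; inconclusive = only one of those two conditions holds; inactive = neither condition holds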
Pf Dd2 growth = P. falciparum Dd2 growth inhibition; actives 2.3% (n = 94,000); activity change, % at 10 µM; SYBR Green, 72 h; hits give low values; AID 1159554; in the data active = activity change below about -80%; inconclusive = no clear call, values can overlap the other calls
IDH1 mut inh = blocks human IDH1 R132H reductase activity | diaphorase/resazurin fluorescence, 60 min | inhibition, % at 10 µM | O75874 | actives 0.18% (n = 70,000); in the data active = inhibition above about 34%; inconclusive = no clear call, values can overlap the other calls; inactive = below about 11%
Target sequence (O75874 whole entry R132H): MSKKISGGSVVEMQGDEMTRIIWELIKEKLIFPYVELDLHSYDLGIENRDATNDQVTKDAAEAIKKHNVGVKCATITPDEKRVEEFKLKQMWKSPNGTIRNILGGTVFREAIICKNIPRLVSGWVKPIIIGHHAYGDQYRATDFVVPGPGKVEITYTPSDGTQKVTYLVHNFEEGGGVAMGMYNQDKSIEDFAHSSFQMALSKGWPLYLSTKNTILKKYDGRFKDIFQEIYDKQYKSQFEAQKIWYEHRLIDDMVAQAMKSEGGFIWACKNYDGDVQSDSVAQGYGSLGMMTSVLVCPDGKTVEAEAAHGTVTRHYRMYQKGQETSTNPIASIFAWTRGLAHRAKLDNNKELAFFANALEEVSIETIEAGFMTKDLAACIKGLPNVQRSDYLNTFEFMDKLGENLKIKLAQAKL
GASC1 inh = KDM4C (human) demethylase inhibition. Q9H3R0. GST-KDM4C 2-372, H3K9me3 peptide, LANCE TR-FRET. inhibition, % at 12.5 µM. actives 0.15% (n = 96,000). AID 720574;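 active = mean replicate inhibition above about 25%, with at least 55% of replicates also reaching it, limit read from the data, passing the limit was not always enough; inconclusive = only one of those two conditions met; inactive = neither condition met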
Target sequence (Q9H3R0 2-372 limits assumed): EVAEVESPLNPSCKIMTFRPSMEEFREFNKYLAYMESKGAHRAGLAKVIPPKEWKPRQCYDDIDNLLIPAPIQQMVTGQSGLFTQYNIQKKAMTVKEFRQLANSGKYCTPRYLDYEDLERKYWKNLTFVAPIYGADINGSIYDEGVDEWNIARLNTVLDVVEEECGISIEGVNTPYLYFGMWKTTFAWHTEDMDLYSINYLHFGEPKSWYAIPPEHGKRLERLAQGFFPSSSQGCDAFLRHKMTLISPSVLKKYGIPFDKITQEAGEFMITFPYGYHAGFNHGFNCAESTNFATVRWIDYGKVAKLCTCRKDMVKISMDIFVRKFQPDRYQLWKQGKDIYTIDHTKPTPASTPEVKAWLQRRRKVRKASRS
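Test system – GST-tagged GASC-1 (JMJD2C) catalytic fragment, aa 2-372 · Medium – HEPES buffer, pH 7.5, plus ascorbate · Reagent – H3K9me3 peptide with Fe(II)/2OG · Compound – one test concentration per compound · Timing – 30 min reaction, 60 min detection, RT · Technique – TR-FRET with Eu antibody and ULight streptavidin, EDTA stop · Read-out basis – inhibition from TR-FRET ratio decrease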
T cruzi growth-2 = Trypanosoma cruzi proliferation inhibition; shares compounds with T cruzi growth-1; T. cruzi beta-gal in NIH3T3, GalScreen luminescence, 90 h; inhibition, % at 8.35 µM; actives 72% (n = 5,600); AID 651739;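 active = mean replicate inhibition above about 95% and at least 55% of replicates individually reaching it, limit read from the data; inconclusive = only one of the two criteria is met; inactive = neither criterion is met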
T cruzi growth-3 = Trypanosoma cruzi proliferation inhibition; T. cruzi beta-gal in NIH3T3, GalScreen luminescence, 90 h; actives 21% (n = 5,600); shares compounds with T cruzi growth-1; inhibition, % at 2.09 µM;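 active = mean inhibition above about 95%, with at least 55% of replicates also reaching it, limit read from the data; inconclusive = meets just one of the two conditions; inactive = meets neither condition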
NIH3T3 tox = cytotoxicity in mouse NIH/3T3 fibroblasts | NIH/3T3 viability, CellTiter-Glo ATP luminescence, 90 h | cytotoxicity (signal decrease), % at 8.35 µM | shares compounds with T cruzi growth-1 | actives 14% (n = 5,600) | AID 651742;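 active = mean signal decrease across replicates above about 35% based on untreated-well scatter, with enough replicates individually passing, limit read from the data; inconclusive = no rule stated though some were filed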
3T3 cytotox 2 = kills mouse NIH/3T3 fibroblasts. NIH/3T3 viability, CellTiter-Glo ATP luminescence, 90 h. actives 56% (n = 5,600). AID 651744. shares compounds with T cruzi growth-1. inhibition, % at 24.9 µM;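 active = mean loss of cell viability signal at or above a set limit, and enough replicates individually reaching it; inconclusive = meets only the mean limit or only the replicate share; inactive = meets neither condition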
Large screens that a line does not name were inactive (follow-up assays come after a bar, where shown). This is a sample that favours compounds with a hit; in the whole collection about 5.8% have one here.

COc1ccccc1-c1nnc(SCC(=O)Nc2ccc(Cl)cc2Cl)n1-c1ccccc1	none (no result: T cruzi growth-1, Pf Dd2 growth, GASC1 inh)
CCc1csc(N2[C@H](C#N)[C@@H](c3ccc(-c4ccc(F)cc4)cc3)[C@H]2CO)n1	T cruzi growth-1 106 (no result: IDH1 mut inh) | T cruzi growth-2 106 | T cruzi growth-3 99 | NIH3T3 tox inactive | 3T3 cytotox 2 inconclusive
C[C@H]1CN([C@@H](C)CO)C(=O)c2cccc(NC(=O)C3CC3)c2O[C@@H]1CN(C)Cc1ccc(-c2ccccc2)cc1	none (no result: IDH1 mut inh)
OC[C@H]1[C@@H](c2ccc(-c3ccccc3)cc2)[C@@H]2CN(CCC(F)(F)F)CCCCN12	none (no result: IDH1 mut inh)
Cc1cccc(-c2ccc([C@H]3[C@H](CO)N4CCCCN(CCC(F)(F)F)C[C@@H]34)cc2)c1	T cruzi growth-1 108 (no result: IDH1 mut inh) | T cruzi growth-2 inconclusive | T cruzi growth-3 inactive | NIH3T3 tox inactive | 3T3 cytotox 2 104
N#C[C@@H]1[C@H](c2ccc(C#Cc3ccccc3F)cc2)[C@H](CO)N1C(=O)C1CCC1	none (no result: IDH1 mut inh)
CCn1c(SCC(=O)Nc2ccccc2Br)nnc1-c1ccccc1	none (no result: T cruzi growth-1, Pf Dd2 growth, GASC1 inh)
Cc1ccc(S(=O)(=O)Nc2ccc3c(c2)C(=O)N([C@H](C)CO)C[C@@H](C)[C@@H](CN(C)S(=O)(=O)c2ccccc2)OCCCC[C@@H](C)O3)cc1	none (no result: T cruzi growth-1)
CC(Oc1ccccc1)C(=O)Nc1cccc(-c2nnc(-c3ccccc3)o2)c1 (centres undefined)	none (no result: T cruzi growth-1, Pf Dd2 growth, GASC1 inh)
C[C@@H]1CN([C@H](C)CO)S(=O)(=O)c2ccc(C#Cc3ccc(F)cc3)cc2O[C@H]1CN(C)C(=O)NC1CCCCC1	none (no result: IDH1 mut inh)
C[C@@H]1CN([C@@H](C)CO)C(=O)c2cc(NC(=O)C3CCCCC3)ccc2O[C@@H](C)CCCCO[C@@H]1CN(C)Cc1ccc(C(F)(F)F)cc1	T cruzi growth-1 inconclusive | T cruzi growth-2 104.4 | T cruzi growth-3 105.4 | NIH3T3 tox inactive | 3T3 cytotox 2 inactive
C[C@@H]1CCCCO[C@H](CN(C)CC2CCCCC2)[C@H](C)CN([C@H](C)CO)C(=O)c2cc(NC(=O)Nc3ccccc3)ccc2O1	T cruzi growth-1 inconclusive, Pf Dd2 growth inconclusive (no result: IDH1 mut inh) | T cruzi growth-2 101.5 | T cruzi growth-3 inactive | NIH3T3 tox inactive | 3T3 cytotox 2 104.6
COCC(=O)N1CCCCN2[C@@H](CO)[C@H](c3ccc(C#Cc4cccnc4)cc3)[C@@H]2C1	T cruzi growth-1 99 (no result: IDH1 mut inh) | T cruzi growth-2 inactive | T cruzi growth-3 inactive | NIH3T3 tox inactive | 3T3 cytotox 2 inactive
O=C(C1CCC1)N1CCCCN2[C@@H](CO)[C@H](c3ccc(-c4ccncc4)cc3)[C@@H]2C1	T cruzi growth-1 inconclusive (no result: IDH1 mut inh) | T cruzi growth-2 102 | T cruzi growth-3 inactive | NIH3T3 tox inactive | 3T3 cytotox 2 inconclusive
CCCC#Cc1ccc([C@@H]2[C@@H](CO)N(C(=O)C3CC3)[C@H]2C#N)cc1	T cruzi growth-1 101.3 (no result: IDH1 mut inh) | T cruzi growth-2 97.7 | T cruzi growth-3 inactive | NIH3T3 tox inactive | 3T3 cytotox 2 35.8
COc1ccccc1CN1C(=O)c2ccccc2[C@@]2(Cc3ccccc3N(C(C)C)C2=O)[C@@H]1c1ccc(CO)cc1	none (no result: T cruzi growth-1, Pf Dd2 growth, GASC1 inh)
Cn1cc(C(c2ccc([N+](=O)[O-])o2)c2cn(C)c3ccccc23)c2ccccc21	none (no result: T cruzi growth-1, Pf Dd2 growth, GASC1 inh)
C[C@@H]1CN([C@@H](C)CO)S(=O)(=O)c2ccc(-c3cncnc3)cc2O[C@@H]1CN(C)Cc1ccccc1	none
Cc1ccc(-c2ccc3c(c2)O[C@@H](CN(C)Cc2ccccc2)[C@H](C)CN([C@@H](C)CO)S3(=O)=O)cc1	T cruzi growth-1 116 | T cruzi growth-2 99 | T cruzi growth-3 104 | NIH3T3 tox 37 | 3T3 cytotox 2 104
CC(C)NC(=O)N(C)C[C@@H]1Oc2cc(C#Cc3cccc(F)c3)ccc2S(=O)(=O)N([C@@H](C)CO)C[C@H]1C	none
CCCC#Cc1ccc2c(c1)O[C@@H](CN(C)Cc1cncnc1)[C@@H](C)CN([C@H](C)CO)S2(=O)=O	none
C[C@@H]1CN([C@@H](C)CO)S(=O)(=O)c2ccc(C3=CCCC3)cc2O[C@H]1CN(C)S(=O)(=O)c1ccc(F)cc1	T cruzi growth-1 115.5 | T cruzi growth-2 97.4 | T cruzi growth-3 98.9 | NIH3T3 tox inactive | 3T3 cytotox 2 26.8
O=C(C[C@H]1CC[C@@H]2[C@H](COC[C@@H](O)CN2Cc2ccc(Oc3ccccc3)cc2)O1)N1CCOCC1	none (no result: IDH1 mut inh)
Cc1cccc(C)c1OCC(=O)Nc1cccnc1	none (no result: T cruzi growth-1, Pf Dd2 growth, GASC1 inh)
O=C(C1CCCC1)N1CCCCN2[C@H](C1)[C@@H](c1ccc(C#CC3CC3)cc1)[C@@H]2CO	none (no result: IDH1 mut inh, GASC1 inh)
C[C@H](CO)N1C[C@H](C)[C@H](CN(C)Cc2ccncc2)Oc2cc(-c3ccccc3)ccc2S1(=O)=O	T cruzi growth-1 95 | T cruzi growth-2 105 | T cruzi growth-3 99 | NIH3T3 tox inactive | 3T3 cytotox 2 40
C[C@@H]1CN([C@H](C)CO)S(=O)(=O)c2ccc(-c3cncnc3)cc2O[C@H]1CN(C)Cc1ccccc1	T cruzi growth-1 inconclusive | T cruzi growth-2 inactive | T cruzi growth-3 inactive | NIH3T3 tox 52 | 3T3 cytotox 2 68
N#C[C@H]1[C@@H](c2ccc(C3=CCCCC3)cc2)[C@@H](CO)N1S(=O)(=O)c1cccc(F)c1	T cruzi growth-1 105 (no result: IDH1 mut inh) | T cruzi growth-2 101 | T cruzi growth-3 inactive | NIH3T3 tox 45 | 3T3 cytotox 2 65
CC(=O)OCC/C(=C\CC1(O)C(C)CCC2C(C)(C)CCCC21C)COC(C)=O (centres undefined)	none (no result: T cruzi growth-1, Pf Dd2 growth, GASC1 inh)
COc1ccc(NC(=O)Nc2ccc3c(c2)C(=O)N([C@@H](C)CO)C[C@H](C)[C@H](CN(C)Cc2ccc(Cl)c(Cl)c2)OCCCC[C@@H](C)O3)cc1	T cruzi growth-1 125 | T cruzi growth-2 101 | T cruzi growth-3 115 | NIH3T3 tox inactive | 3T3 cytotox 2 inactive
C/C=C/c1cnc2c(c1)C(=O)N([C@@H](C)CO)C[C@@H](C)[C@@H](CN(C)Cc1ccccc1F)O2	none (no result: T cruzi growth-1)
CO[C@H]1CN(C)C(=O)c2ccc(NC(=O)C3CC3)cc2OC[C@H](C)N(C(=O)c2cccnc2)C[C@@H]1C	T cruzi growth-1 112.1 | T cruzi growth-2 inactive | T cruzi growth-3 inactive | NIH3T3 tox inactive | 3T3 cytotox 2 inactive
N#Cc1ccc(-c2ccc([C@@H]3[C@H]4CN(S(=O)(=O)c5ccccc5)CCCCN4[C@H]3CO)cc2)cc1	T cruzi growth-1 100.8 (no result: IDH1 mut inh) | T cruzi growth-2 103.3 | T cruzi growth-3 inactive | NIH3T3 tox inactive | 3T3 cytotox 2 28.9
O=C(c1ccc(Cl)cc1)c1ccc(CSc2nnc(-c3ccccc3)o2)o1	none (no result: T cruzi growth-1, Pf Dd2 growth, GASC1 inh)
CN1C[C@H](O)COC[C@@H]2O[C@@H](CC(=O)N3CCN(c4ccccc4)CC3)CC[C@H]21	T cruzi growth-1 inconclusive (no result: IDH1 mut inh) | T cruzi growth-2 102 | T cruzi growth-3 inactive | NIH3T3 tox inactive | 3T3 cytotox 2 inactive
